A selection: hits, their analogues and other compounds. The true share with any hit is near 4.1%.
KCNK9 block = KCNK9 potassium channel inhibitors, primary screen, HEK293 cells, thallium flux. Potassium channel subfamily K member 9 (Homo sapiens), Q9NPC2. FluxOR thallium flux fluorescence; hits give low values. B-score at 10 µM. hit rate 1.2% among 310,000. AID 488922, 2010;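 active = ratio B-score over 3 SD below the library mean, with starting fluorescence within 5 SD of its mean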;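 note: negative B-score means less thallium flux so channel inhibition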
KCNQ1 inh = inhibitors of human KCNQ1 channel, primary screen, cell-based, thallium flux, high-throughput; Potassium voltage-gated channel subfamily KQT member 1 (Homo sapiens), P51787; CHO-K1 KCNQ1, FluxOR thallium flux fluorescence; hits give high values; B-score at 10 µM; hit rate 1.3% among 310,000; AID 2642, 2010;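 active = compounds whose thallium flux B-score, printed positive for inhibition, exceeds three library SD while starting fluorescence stays within three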;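 note: channel opened by potassium depolarization with thallium stimulus after 20 min compound exposure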
hERG protect = hERG rescue from dofetilide block, primary screen, cell-based, CHO-hERG, FluxOR thallium flux, dofetilide IC70; Voltage-gated inwardly rectifying potassium channel KCNH2 (Homo sapiens), Q12809; dofetilide IC70 present; activation (rescue from dofetilide block), less the hit threshold, % at 10 µM; hit rate 0.51% among 310,000;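 active = activation above the mean of controls blocked by dofetilide plus 5 SD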;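 note: thallium influx through hERG after potassium depolarization seen as dye fluorescence rise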
Cl transport mod = KCC2 cotransporter modulators, thallium flux, primary screen, cell-based, HEK293 KCC2, FluoZin-2 fluorescence, MLSMR; Solute carrier family 12 member 5 (Homo sapiens), Q9H2X9; KCC2 cells, thallium flux FluoZin-2 fluorescence; B-score of Tl+ flux slope (higher = more flux/activation; lower = inhibition) at 10 µM; hit rate 2.2% among 190,000; AID 1456, 2008;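 active = thallium flux slope and its plate-corrected score both differing from the plate sample mean at a set confidence after two filtering rounds, in either direction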;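 note: slope of fluorescence scaled to starting intensity during 10 to 20 s after thallium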
Target sequence (Q9H2X9 whole entry, looked up): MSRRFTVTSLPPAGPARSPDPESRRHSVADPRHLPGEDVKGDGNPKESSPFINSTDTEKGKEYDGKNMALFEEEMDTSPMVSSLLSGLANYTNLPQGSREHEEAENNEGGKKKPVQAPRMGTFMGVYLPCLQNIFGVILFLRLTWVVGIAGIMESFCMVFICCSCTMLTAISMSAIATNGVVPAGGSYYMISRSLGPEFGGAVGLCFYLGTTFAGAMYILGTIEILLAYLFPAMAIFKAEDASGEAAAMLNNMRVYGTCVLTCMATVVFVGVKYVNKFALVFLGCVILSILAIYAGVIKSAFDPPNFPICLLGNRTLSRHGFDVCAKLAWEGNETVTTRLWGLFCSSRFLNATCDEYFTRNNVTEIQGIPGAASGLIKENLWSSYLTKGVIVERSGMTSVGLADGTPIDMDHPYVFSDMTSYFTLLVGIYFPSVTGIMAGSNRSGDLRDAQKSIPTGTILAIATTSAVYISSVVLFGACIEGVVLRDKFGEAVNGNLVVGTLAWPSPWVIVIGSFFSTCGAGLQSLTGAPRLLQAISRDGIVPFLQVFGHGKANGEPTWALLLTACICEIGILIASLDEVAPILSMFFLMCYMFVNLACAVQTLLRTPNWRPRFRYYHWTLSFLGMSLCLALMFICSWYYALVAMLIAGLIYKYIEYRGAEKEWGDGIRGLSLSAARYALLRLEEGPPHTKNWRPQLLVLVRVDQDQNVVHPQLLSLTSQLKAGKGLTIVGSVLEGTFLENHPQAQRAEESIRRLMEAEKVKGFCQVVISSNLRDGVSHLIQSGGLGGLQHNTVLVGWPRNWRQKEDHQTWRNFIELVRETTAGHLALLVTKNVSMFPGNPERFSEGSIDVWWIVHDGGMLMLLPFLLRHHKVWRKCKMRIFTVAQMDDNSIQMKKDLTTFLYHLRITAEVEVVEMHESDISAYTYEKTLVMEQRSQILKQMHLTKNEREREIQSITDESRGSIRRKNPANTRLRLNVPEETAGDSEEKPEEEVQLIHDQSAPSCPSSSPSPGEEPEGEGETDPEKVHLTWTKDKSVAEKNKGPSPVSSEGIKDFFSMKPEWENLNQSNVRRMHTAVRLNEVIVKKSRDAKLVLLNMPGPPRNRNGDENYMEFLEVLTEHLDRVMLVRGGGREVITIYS
KCNK3 inh = human KCNK3 channel inhibitors, primary screen, CHO cells, FluxOR thallium flux, B-score; AID 602410, 2012; FluxOR fluorescence; hits give low values; hit rate 0.84% among 340,000; B-score at 10 µM;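 active = B-score under library mean minus 4 SD, starting fluorescence ratio at most library mean plus 5 SD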;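 note: more negative B-score means stronger inhibition of thallium flux through KCNK3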
KCNQ1 pot = potentiators or activators of KCNQ1 channel, primary screen, cell-based, thallium flux, high-throughput | Potassium voltage-gated channel subfamily KQT member 1 (Homo sapiens), P51787 | CHO-K1 KCNQ1, thallium flux FluxOR fluorescence; hits give high values | B-score at 10 µM | hit rate 0.35% among 310,000;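 active = fluorescence ratio B-score, a plate-corrected score, at least three library SD, with initial intensity B-score within 5 SD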
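Doses: Single concentration per compound, DMSO matched to controls | Test system: KCNQ1-transfected CHO-K1 cells | Timing: 90 min dye loading and 20 min compound exposure, both at room temperature | Measured by: Kinetic FluxOR thallium fluorescence, 10-s 1-Hz baseline, 110-s post-stimulus read | Medium: Assay buffer with matched DMSO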
KCC2 secondary = KCC2 modulators in sodium-free buffer, confirmation, cell-based, HEK293 KCC2, thallium flux, secondary assay; FluoZin2 fluorescence; hits give high values; shares compounds with Cl transport mod; normalised thallium flux (F/F0 slope) at 10 µM; hit rate 15% among 3,700;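 active = thallium flux slope above the same plate's solvent-only control mean plus 3 SD; inconclusive = the two replicate wells disagree; inactive = no significant difference from solvent-only control wells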
KCC2 bumet counter = thallium flux persisting under bumetanide in KCC2 cells, confirmation, counter-screen for KCC2 modulator project, cell-based, HEK293 KCC2, FluoZin2, secondary assay 3; shares compounds with Cl transport mod; HEK293-KCC2 + bumetanide/ouabain; hits give high values; normalized thallium flux at 10 µM; hit rate 49% among 3,700;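 active = thallium entry rate above the same plate's blocked-transporter control wells by more than 3 SD; inconclusive = the two repeat wells disagree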;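 note: raw slope of fluorescence over initial fluorescence between 10 and 20 s after thallium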
KCC2 secondary2 = KCC2 modulators without ouabain present, confirmation, cell-based, HEK293 KCC2, thallium flux, FluoZin2, secondary assay 2; shares compounds with Cl transport mod; thallium flux FluoZin2 fluorescence; actives lie on both sides; F/F0 rise rate, 10–20 s post-thallium; normalized thallium flux at 10 µM; hit rate 23% among 3,700; AID 1715, 2009;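 active = thallium flux slope more than 3 SD above or below the plate's solvent-only control mean, mostly below; inconclusive = the two repeat wells disagreed; inactive = no significant shift from solvent-only controls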;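 note: raw slope with 0.1% DMSO as baseline and bumetanide as block control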
HEK293 Tl flux = thallium flux modulation in parental HEK cells, confirmation, counter-screen for KCC2 modulator project, cell-based, counterscreen 1; shares compounds with Cl transport mod; thallium flux rate (normalised fluorescence) at 10 µM; HEK293 parental cells, thallium flux FluoZin2, ouabain; baseline-ratio fluorescence slope, 10–20 s after thallium; hit rate 46% among 3,700;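 active = thallium flux rate significantly above the same plate's solvent-only control wells, beyond their mean plus 3 SD; inconclusive = the two replicate wells gave conflicting results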
KCC2 ouabain = KCC2 inhibitors and activators, ouabain retest, confirmation, HEK-KCC2 cells; shares compounds with Cl transport mod; HEK293-KCC2, thallium flux FluoZin2 fluorescence; bidirectional: low = inhibitor, high = activator; raw Tl+ flux slope (below DMSO = inhibition, above = activation) at 10 µM; hit rate 48% among 3,700; AID 1717, 2009;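 active = thallium flux slope beyond 3 SD from same-plate DMSO control mean in most replicates, usually higher, sometimes lower; inconclusive = repeat tests gave conflicting results; inactive = no significant difference from controls in most replicates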;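 note: slope of initial-normalized fluorescence between seconds 10 and 20 after thallium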
HEK293 Tl flux2 = native HEK Tl+ uptake effects, second counter-screen – HEK cells, counterscreen 2, counter-screen for KCC2 modulator project, confirmation; shares compounds with Cl transport mod; HEK293 parental, thallium flux FluoZin-2 fluorescence slope; thallium flux slope at 10 µM; hit rate 33% among 3,700;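 active = thallium flux slope above the same plate's solvent-control mean plus 3 SD in both duplicate wells; inconclusive = duplicate wells that disagreed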;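 note: run without ouabain in cells lacking the KCC2 cotransporter; slope of fluorescence scaled to its starting value between 10 and 20 s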
Starred values were filed as active, the others as inactive; i = inactive; ? = inconclusive; / = no result given.

SMILES | KCNK9 block | KCNQ1 inh | hERG protect | Cl transport mod | KCNK3 inh | KCNQ1 pot | KCC2 secondary | KCC2 bumet counter | KCC2 secondary2 | HEK293 Tl flux | KCC2 ouabain | HEK293 Tl flux2
Cc1ccc(-c2c[nH]c(=S)n2-c2ccccc2)cc1 | i | i | -6 | 7.3* | i | i | 0.012 | 0.023* | 0.037 | ? | ? | ?
CC1(C)CCC[C@]2(C)C(CS(=O)c3ccccc3)=C(C=O)CC[C@@H]12 (stereo not given in full) | i | i | -8 | / | i | i | / | / | / | / | / | /
O=C(CCCN1C(=O)/C(=C/c2ccccc2Cl)SC1=S)NNC(=O)c1cccnc1 | i | i | 0 | -4.9* | i | i | 0.009 | 0.005 | 0.031 | 0.0069 | 0.017* | 0.011
CCOc1ccccc1NC(=O)CSc1nnnn1Cc1ccccc1 | i | i | -7 | -2.6* | i | i | 0.0073 | 0.004 | 0.028 | 0.0072 | ? | 0.0094
CCOC(=O)c1ccccc1NC(=O)CSC(C)C(=O)Nc1cc(C)on1 (stereo not given) | i | i | -19 | / | i | i | / | / | / | / | / | /
O=C(Cn1[nH]c(=O)c2ccccc2c1=O)NC1CCN(Cc2ccccc2)CC1 | i | i | -11 | -4.3* | i | i | 0.018 | 0.0038 | 0.029 | 0.0076 | 0.017 | 0.011
NS(=O)(=O)c1cccc(NC(=O)COC(=O)CCC2CCCC2)c1 | / | / | / | / | i | / | / | / | / | / | / | /
O=C(NN=C1CCCCCCC1)c1ccc2ccccc2n1 | i | i | -28 | 23* | i | i | 0.0062 | 0.038* | ? | 0.026* | 0.035* | 0.021*
C=CC[C@@H](CC(=O)N(CCO)Cc1ccccc1)C(=O)NC[C@H](OC(=O)[C@@H](CC=C)Cc1ccc(F)cc1)c1ccccc1 | / | / | / | / | i | / | / | / | / | / | / | /
CNc1nc(-c2c(C)n(C)c3ccc(OC)cc23)cs1 | i | i | -8 | / | i | i | / | / | / | / | / | /
c1ccc(-c2noc(CN3CCN(c4ccccc4)CC3)n2)cc1 | i | i | -10 | / | i | i | / | / | / | / | / | /
CC(=O)Nc1ccc2nc(NC(=O)c3cccs3)sc2c1 | i | i | -10 | 4.1* | i | i | 0.0052 | ? | 0.03 | 0.0075 | 0.019 | 0.01
CCN(CCO)Cc1cc(=O)oc2cc3c(cc12)CCC3 | i | i | -7 | -0.4 | i | i | / | / | / | / | / | /
